Test results reported in the EternaBench riboswitch data.

System: MS2 coat protein
Assay: apparent Kd, MS2 coat protein; higher = weaker binding; RNA-MaP array; FMN 200 µM where present
Procedure, shortened: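 The apparent Kd is reported as the median of filtered per-cluster binding-curve fits. To get these curves, designs transcribed by stalled E. coli RNA polymerase on Illumina sequencing-chip clusters were titrated with SNAP-549-labelled MS2 coat protein from 0.7 or 1.5 nM, doubling to 3 µM. Titrations were run without and then with constant ligand in 100 mM Tris-HCl pH 7.5, 80 mM KCl, 4 mM MgCl2, BSA, DTT, yeast tRNA and Tween-20, and green signal was normalised to red-channel RNA signal and control-cluster median Fmax.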

[1] = designed as: OFF switch for flavin mononucleotide, no ligand
[2] = ligand present: flavin mononucleotide, designed as: OFF switch for flavin mononucleotide
[3] = designed as: ON switch for flavin mononucleotide, no ligand
[4] = ligand present: flavin mononucleotide, designed as: ON switch for flavin mononucleotide

Sequence	apparent Kd [1] [nM]	apparent Kd [2] [nM]	apparent Kd [3] [nM]	apparent Kd [4] [nM]
CAGGUAGACUGAGGAUAUACAAAGACCUAGUUUAUCUAGGUCAAAAUCACAUGAGGAUCACCCAUGUAGAAGGCAGUCUGCCUG	15.7	26		
CAGGUAGACUGAGGAUAUACAAUAAAGACCUAGUCUAUCUAGGUCUCCACAUGAGGAUCACCCAUGUAGAAGGCAGUCUGCCUG	18.1	44.2		
CAGGUAGCUACAGGAUAUACACAGCUCAGUAAACUGAGCAAAAGAUCUACAUGAGGAUCACCCAUGUAGAAGGGUAGCUGCCUG	17.1	18.2		
CAGUACUGAGGAUAUACAUGAGGAUCACCCAUGUAUCCUAGCUAGGAAACUAGCAAAAGUAGAAGGCAGUACUG	16	156		
CAGUACUGAGGAUAUACAUGAGGAUCACCCAUGUGCUCGAAGUAGGAUACUACUAUUAGUAGAAGGCAGUACUG	16.1	76.8		
CAGUACUGAGGAUAUACAUGAGGAUCACCCAUGUGUUCCAGCUAGGAAACUAGCAAUAGUAGAAGGCAGUACUG	20.1	315		
CAGUACUGAGGAUAUACAUGAGGAUCACCCAUGUGUUCCAGCUAGGAAACUAGCAGAAGUAGAAGGCAGUACUG	24.6	441		
CAGUCUACAGGAUAUACAUGAGGAUCACCCAUGUAAAUUCACUUUCGGUAGUCUACAUGUAGAAGGGUAGACUG	125	38.8		
CAUCAAAGAAUACCAGGGCAUUAAUGAGAAGGCCAACCACAUGAGGAUCACCCAUGUACGGGAGUGGAGGAUAUCAGUGGGCCG			52.5	6.43
CAUCAGUGAGGAUAUCGGGCCUGUGGCUGCUCAGCCCGGUUCGAGAAGGCACAUGAGGAUCACCCAUGUGACGU	20.4	46.8		
CAUCUGUGAGGAUAUGGUGAGUAGUGCCUGAGCGCUGCUCACCAGAAGGCACAUGAGGAUCACCCAUGUAUGAA	52.6	214		
CAUUAAUUGAUUAUUGUAUUUUUACAGGAUAUGUUACAUGAGGAUCACCCAUGUUUAUAUGGGAGACAGAAGGGUAUUUAUAGA	355	193		
CAUUAUUAUCGAGGAUAUCCUAUUGAAAUUCUGGGAGAAGGCGGACUCAACAUGAGGAUCACCCAUGUGAGACGGGUGCUAGGG	26.8	25.2		
CAUUAUUAUCGAGGAUAUCGUAUUGAGAUACUAUGAGAAGGCGGGAUAAACAUGAGGAUCACCCAUGUGAGCCGGAUGCUUGUG	17.1	14.8		
CAUUGACAUGAGGAUCACCCAUGUCAGGAUAUGCUUCAUGACACGAAAGUGUCAUGAAGCAGAAGGGACAUGCC	19.4	31.8		
CAUUUACAGGGAGGAUAUACAUGAGGAUCACCCAUGUCAUCAUAUGAUAUUUCUUUUGUAUGAGUGUAGAAGGCCCAACUACCA	19.2	18.4		
CAUUUGUGAGGAUAUCAGGUGUGCUAGCGUACUGGUACAUCUGAGAAGGCACAUGAGGAUCACCCAUGUUCCUC	50	312		
CCAAACGGAGGAUAUACAAAUUAAGGAAAAAAACGCGAAAAACAUGAGGAUCACCCAUGUAGAAGGCCGAAAAA	19.3	17.9		
CCAAGAAUAGGAUAUACACCGUGUCAGCUUUUAUAUAUCGCACAUGAGGAUCACCCAUGUAGAAGGGUUCUCUC	676	564		
CCACGUCUCAUUAACAUGAGGAUCACCCAUGUCAAAAGACAUGAGGAUAUGGAUCCUAAUUGGAUCCAGAAGGCAUGGACGUGG			516	59.4
CCAGAGAUAUGAGGAUAUCGAGUGGAAUACACUCGAGAAGGCAUGUGAAAACAUGAGGAUCACCCAUGUAUGAUCUACUCUGGA			52.2	24.4
CCAGAGAUAUGAGGAUAUCGAGUGGAAUACACUCGAGAAGGCAUGUGAAAACAUGAGGAUCACCCAUGUGAUCAAUACUCUGGA			176	27.7
CCAGAUAUGUGAGGAUAUAUAGUGGAAUACACUAUAGAAGGUAUGUGAGAACAUGAGGAUCACCCAUGUCAUUGGAUAUCUGGA			33.5	38.1
